High-throughput results: PubChem BioAssay, Johns Hopkins Ion Channel Center
Only some compounds are listed: those with a hit (about 2.3% of all), similar ones and a draw of the others.
TRPC4 agonist: TRPC4 (mouse) channel activation. HEK293 TRPC4beta/mu-opioid, Fluo4 calcium fluorescence; hits give high values. B-score at 10 µM. 310,000 tested, 0.49% active. AID 2237;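 active = B-score above 5 SD of library B-scores, and initial fluorescence ratio not above library mean plus 5 SD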;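 also: positive B-score marks a calcium rise read as TRPC4 activation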
Target sequence (Q9QUQ5 whole entry, looked up): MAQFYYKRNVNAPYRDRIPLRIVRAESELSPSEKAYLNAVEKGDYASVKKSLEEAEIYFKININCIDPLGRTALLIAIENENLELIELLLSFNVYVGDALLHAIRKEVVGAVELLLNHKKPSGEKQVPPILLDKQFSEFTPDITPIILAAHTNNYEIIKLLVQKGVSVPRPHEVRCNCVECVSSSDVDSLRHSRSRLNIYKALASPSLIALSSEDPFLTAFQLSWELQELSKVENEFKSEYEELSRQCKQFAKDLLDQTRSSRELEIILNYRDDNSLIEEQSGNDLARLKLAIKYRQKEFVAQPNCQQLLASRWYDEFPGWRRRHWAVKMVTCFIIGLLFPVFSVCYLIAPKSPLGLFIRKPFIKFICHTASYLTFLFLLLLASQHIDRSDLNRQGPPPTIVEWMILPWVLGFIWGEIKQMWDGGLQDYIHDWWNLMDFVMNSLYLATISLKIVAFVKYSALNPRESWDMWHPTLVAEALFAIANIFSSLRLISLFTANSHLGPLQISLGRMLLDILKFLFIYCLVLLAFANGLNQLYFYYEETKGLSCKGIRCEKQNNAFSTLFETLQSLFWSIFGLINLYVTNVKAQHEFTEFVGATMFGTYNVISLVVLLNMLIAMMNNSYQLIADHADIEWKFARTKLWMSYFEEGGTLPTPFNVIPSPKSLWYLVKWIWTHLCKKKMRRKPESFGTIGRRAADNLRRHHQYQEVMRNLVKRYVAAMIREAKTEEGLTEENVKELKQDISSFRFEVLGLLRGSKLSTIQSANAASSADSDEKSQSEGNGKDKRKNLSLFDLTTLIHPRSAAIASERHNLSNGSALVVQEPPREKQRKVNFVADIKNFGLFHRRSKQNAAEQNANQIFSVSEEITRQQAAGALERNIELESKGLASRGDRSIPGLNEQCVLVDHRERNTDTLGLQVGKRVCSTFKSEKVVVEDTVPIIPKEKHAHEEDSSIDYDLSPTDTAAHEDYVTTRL
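Material: TRPC4beta and mu-opioid receptor HEK293 stable cells | Incubation: 45 min room-temperature Fluo4 loading, 110 s read | Detection: Kinetic Fluo4 calcium fluorescence | Measure: Integrated baseline-normalised fluorescence ratio, converted to per-well B score | Benchmarks: Low control buffer alone, high control maximal DAMGO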
TRPC4 inh: blocks the mouse TRPC4 cation channel. Q9QUQ5. HEK293 TRPC4beta/mu-opioid, DAMGO-evoked Fluo4 calcium flux; hits give low values. B-score at 10 µM. 300,000 tested, 0.39% active. AID 2247;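 active = B-score over 3 SD under the library average, no early fluorescence shift, positive overall ratio signal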
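Assay system: HEK293 cells with stable TRPC4beta plus mu-opioid receptor expression. Dosing: single dose. Measured by: Fluo4 Ca2+ flux fluorescence. Also added: DAMGO in two steps, submaximal then maximal. Read-out: B score from integrated Fluo4 fluorescence ratio.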
TRPC4 PAM: allosterically enhances the mouse TRPC4 cation channel; 310,000 tested, 0.42% active; AID 2227; Q9QUQ5; B-score at 10 µM; HEK293 TRPC4beta/mu-opioid, DAMGO EC20, Fluo-4 Ca2+ flux; hits give high values;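 active = B-score of calcium response area above 5 SD of library B-scores, with initial fluorescence ratio within 5 SD of library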
TRPC6 activator: mouse TRPC6 channel activation | Q61143 | HEK293-TRPC6 membrane potential dye fluorescence; hits give high values | B-score at 10 µM | 310,000 tested, 0.13% active | AID 2550;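 active = B-score of the integrated fluorescence ratio above library mean plus 3 SD, and starting fluorescence ratio within library mean plus 5 SD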;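 also: higher score means more depolarization so channel activation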
TRPC6 inhibitor: inhibitors of mouse TRPC6 channel; 310,000 tested, 1.1% active; B-score at 10 µM; HEK293-TRPC6, membrane potential dye, ACh-evoked depolarization; hits give low values;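 active = B-score under library mean minus 3 SD, initial fluorescence not abnormally high, positive integrated signal ratio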;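 also: B-score derived from integrated fluorescence ratio over the kinetic read; more negative B-score means stronger inhibition of depolarization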
TRPC4 sel inh 2: mouse TRPC4 off-target activity of TRPC6 inhibitors, second screen; inhibition, % at 10 µM; 920 tested, 42% active; HEK293 TRPC4/MOR, membrane potential dye fluorescence; channel activated by saturating DAMGO dose; AID 2776; shares compounds with TRPC6 inhibitor;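 active = compounds whose fluorescence signal differed from control wells by over 3 SD, either direction, in both duplicate plates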
TRPC4 spec: selectivity of TRPC6 inhibitors: effect on mouse TRPC4; activity change, negative = inhibition, % at 10 µM; 920 tested, 61% active; HEK293 TRPC4/mu-opioid, membrane potential fluorescence; shares compounds with TRPC6 inhibitor;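 active = rise or fall in signal beyond 3 SD of buffer-only wells in both replicate plates, either sign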;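 also: integrated kinetic ratio of fluorescence range over baseline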
HEK293 MPD ctr 2-1: second check of TRPC6 inhibitor effects in parental HEK293 cells; shares compounds with TRPC6 inhibitor; parental HEK293 membrane potential dye fluorescence; maximal acetylcholine challenge after compound addition; signal change vs control, % at 10 µM; 920 tested, 31% active; AID 2779;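 active = membrane potential signal moving either way by over 3 SD of the maximum-effect control, in both duplicate plates, meaning non-specific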
HEK293 MPD ctr-1: checks TRPC6 inhibitor effects in parental HEK293 cells. shares compounds with TRPC6 inhibitor. parental HEK293 membrane potential dye fluorescence. membrane potential signal change, % at 10 µM. 920 tested, 60% active;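 active = membrane potential signal shifting up or down by more than 3 SD of buffer-only wells, on both duplicate plates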
HEK293 MPD ctr-2: checks TRPC6 modulator effects in parental HEK293 cells. 2,400 tested, 51% active. membrane potential signal change, % at 10 µM. membrane potential dye fluorescence. shares compounds with TRPC6 inhibitor;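 active = membrane potential signal moves up or down beyond 5 SD from buffer-only wells, on both duplicate plates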
HEK293 MPD ctr 2-2: second counter-screen for TRPC6 modulators: effect in parental HEK293 cells | shares compounds with TRPC6 inhibitor | membrane potential dye fluorescence; after compound, maximal acetylcholine stimulation | inhibition, % at 10 µM | 2,400 tested, 14% active;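 active = membrane potential signal drops by more than 5 SD from the mean control signal, in both duplicate plates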
TRPC4/MOR mod: mouse TRPC4 off-target activity of TRPC6 modulators; shares compounds with TRPC6 inhibitor; HEK293 TRPC4/mu-opioid, membrane potential fluorescence; percent change from control (negative = decrease, positive = increase), % at 10 µM; 2,400 tested, 69% active; AID 488927;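 active = membrane potential signal moved up or down beyond 5 SD of buffer control wells, in both duplicate plates, actives on both sides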
TRPC4 ctr inh 2: second check of whether TRPC6 modulators also affect mouse TRPC4; shares compounds with TRPC6 inhibitor; HEK293 TRPC4/mu-opioid, membrane potential dye fluorescence; stimulated with maximal-effect DAMGO; inhibition, % at 10 µM; 2,400 tested, 55% active; AID 488928;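 active = drop in membrane potential signal beyond 5 SD of the control wells in both duplicate plates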;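 also: TRPC4 counter screen for TRPC6 hits run under conditions tuned for TRPC6 not TRPC4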
TRPC6 block conf: confirmation of mouse TRPC6 inhibitors. HEK293-TRPC6, membrane potential dye, ACh-evoked depolarization. 3,300 tested, 43% active. shares compounds with TRPC6 inhibitor. inhibition, % at 10 µM;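 active = fluorescence ratio falls more than 5 SD below the full-stimulation control mean, in both duplicate runs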;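 also: integrated fluorescence ratio of peak minus minimum over baseline after agonist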
TRPC6 act conf: mouse TRPC6 activator confirmation. shares compounds with TRPC6 inhibitor. HEK293-TRPC6 membrane potential dye fluorescence, FDSS. activation, % at 10 µM. 2,800 tested, 11% active;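 active = ratio signal rise beyond 5 SD above unstimulated control wells' mean, seen in both duplicate runs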
Of the large screens only hits and unclear results are named; the others gave an inactive call (follow-up assays come after a bar, where shown).

CN(C)C(CNC(=O)c1cccs1)c1cccnc1 (stereo not drawn)	none
COc1cccc2c(C)cc(N3CCCCCC3)nc12	TRPC6 inhibitor -9.41 | HEK293 MPD ctr-2 -262.0% | HEK293 MPD ctr 2-2 inactive | TRPC4/MOR mod -47.0% | TRPC4 ctr inh 2 86.0% | TRPC6 block conf 46.5% | TRPC6 act conf inactive
CN1CCCC1CCNc1ccc2sc3ccccc3c(=O)c2c1 (stereo not drawn)	TRPC4 agonist 75, TRPC6 activator 30, TRPC6 inhibitor -6.3 | HEK293 MPD ctr-2 794% | HEK293 MPD ctr 2-2 inactive | TRPC4/MOR mod 148% | TRPC4 ctr inh 2 67% | TRPC6 block conf inactive | TRPC6 act conf 318%
C/C(=N/N=C1\SCC(=O)N1c1ccccc1)c1ccc(C)cc1	none
Cc1ccc(F)cc1NC(=O)N1CCN(c2ccnc3cc(Cl)ccc23)CC1	TRPC6 inhibitor -5.3 | HEK293 MPD ctr-2 -94% | HEK293 MPD ctr 2-2 inactive | TRPC4/MOR mod -24% | TRPC4 ctr inh 2 inactive | TRPC6 block conf inactive | TRPC6 act conf inactive
CCCCN(C)CCCNC(=O)c1cn(CC)c2ccc(S(=O)(=O)N3CCc4ccccc4C3)cc2c1=O	TRPC6 inhibitor -6.9 | TRPC4 sel inh 2 52% | TRPC4 spec -18% | HEK293 MPD ctr 2-1 inactive | HEK293 MPD ctr-1 -160% | TRPC6 block conf inactive | TRPC6 act conf inactive
Cc1oc(-c2ccc(Cl)cc2)nc1CN1CCC(C(=O)N2CCc3ccccc3C2)CC1	TRPC4 PAM 15, TRPC6 activator 14.3 | HEK293 MPD ctr-2 201.5% | HEK293 MPD ctr 2-2 inactive | TRPC4/MOR mod 32.0% | TRPC4 ctr inh 2 61.5% | TRPC6 block conf inactive | TRPC6 act conf 80.0%
Cn1cc(CN2CCC(n3nccc3NC(=O)C3CCCC3)CC2)cn1	none
O=C(c1ccc([N+](=O)[O-])cc1)N(Cc1ccc(Cl)cc1)N1C(=O)CCCC1=O	TRPC4 agonist 47, TRPC6 activator 17, TRPC6 inhibitor -16 | HEK293 MPD ctr-2 390% | HEK293 MPD ctr 2-2 159% | TRPC4/MOR mod 50% | TRPC4 ctr inh 2 45% | TRPC6 block conf 80% | TRPC6 act conf 122%
CCCCc1ccc(-c2csc(/C(C#N)=C\c3ccc(C)o3)n2)cc1	TRPC6 inhibitor -8.41 | TRPC4 sel inh 2 inactive | TRPC4 spec inactive | HEK293 MPD ctr 2-1 inactive | HEK293 MPD ctr-1 inactive | TRPC6 block conf inactive
O=C1/C(=C/c2ccccc2)SC(=S)N1N1C(=O)C2CC2C1=O (stereo not drawn)	TRPC6 inhibitor -8.8 | TRPC4 sel inh 2 inactive | TRPC4 spec inactive | HEK293 MPD ctr 2-1 inactive | HEK293 MPD ctr-1 inactive | TRPC6 block conf inactive | TRPC6 act conf inactive
c1ccc(Oc2cccc(OCCCCN3CCCC3)c2)cc1	TRPC6 inhibitor -8.6 | TRPC4 sel inh 2 inactive | TRPC4 spec 5.8% | HEK293 MPD ctr 2-1 262% | HEK293 MPD ctr-1 5.1% | TRPC6 block conf inactive
C/C(Cl)=C/Cn1c(SCCN2CCOCC2)nc2c1c(=O)[nH]c(=O)n2C	none
CC(=O)O[C@@H]1[C@@H](OC(C)=O)[C@H](n2ccc3cc([N+](=O)[O-])ccc32)OC[C@@H]1OC(C)=O	none
CCCCC(=O)NC(=S)Nc1cccc(NC(=O)c2ccccc2)c1	none
Cc1cc(C)n(-c2nc(NCCCN(C)C)c3c4c(sc3n2)COC(C)(C)C4)n1	TRPC6 inhibitor -7.6 | TRPC4 sel inh 2 inactive | TRPC4 spec -11% | HEK293 MPD ctr 2-1 inactive | HEK293 MPD ctr-1 -188% | TRPC6 block conf inactive | TRPC6 act conf inactive
O=C(O)CC(NC(=O)Cc1ccc(Cl)cc1)c1ccco1 (stereo not drawn)	none
CN1CCN(c2nc(N3CCN(CCO)CC3)nc3ccccc23)CC1	TRPC6 inhibitor -7.09 | HEK293 MPD ctr-2 -453.0% | HEK293 MPD ctr 2-2 83.5% | TRPC4/MOR mod -71.5% | TRPC4 ctr inh 2 72.0% | TRPC6 block conf 79.5% | TRPC6 act conf inactive
CC(CC(=O)Nc1ccc(S(=O)(=O)Nc2ncccn2)cc1)c1ccccc1 (stereo not drawn)	none
Cc1cc(C)n2nc(C(=O)Nc3ccc(S(=O)(=O)N(C)C)cc3)nc2n1	TRPC6 inhibitor -6 | HEK293 MPD ctr-2 -247% | HEK293 MPD ctr 2-2 inactive | TRPC4/MOR mod -41% | TRPC4 ctr inh 2 36% | TRPC6 block conf inactive | TRPC6 act conf inactive
COc1ccc(-c2csc(N(CCCN(C)C)C(=O)c3ccccc3C)n2)cc1	TRPC6 inhibitor -8.9 | TRPC4 sel inh 2 43% | TRPC4 spec inactive | HEK293 MPD ctr 2-1 inactive | HEK293 MPD ctr-1 inactive | TRPC6 block conf 62% | TRPC6 act conf inactive
CN(C)CCCN(C(=O)c1ccc2c(c1)OCCO2)c1nc2cc3c(cc2s1)OCO3	TRPC6 inhibitor -5.7 | HEK293 MPD ctr-2 inactive | HEK293 MPD ctr 2-2 inactive | TRPC4/MOR mod -18% | TRPC4 ctr inh 2 80% | TRPC6 block conf 78% | TRPC6 act conf inactive
CCn1c(C)c(P(c2ccccc2)c2ccccc2)[n+]2ccccc12	none
O=C(c1cccc(-n2cccc2)c1)N1CCN(S(=O)(=O)c2ccccc2)CC1	TRPC6 inhibitor -7.03 | TRPC4 sel inh 2 inactive | TRPC4 spec inactive | HEK293 MPD ctr 2-1 inactive | HEK293 MPD ctr-1 inactive | TRPC6 block conf 66.1% | TRPC6 act conf inactive
NS(=O)(=O)c1ccc(NN=C2CCN(Cc3ccccc3)CC2)c([N+](=O)[O-])c1	TRPC4 PAM 17, TRPC6 inhibitor -5.72 | HEK293 MPD ctr-2 inactive | HEK293 MPD ctr 2-2 inactive | TRPC4/MOR mod inactive | TRPC4 ctr inh 2 inactive | TRPC6 block conf inactive | TRPC6 act conf inactive
